The source made the active and inactive calls. The rule behind the calls is not given here.
Legend:
RAW264.7 [1] = assay: Antiinflammatory activity in mouse RAW264.7 cells assessed as inhibition of LPS-induced NO production after 18 hrs by Griess assay; format: functional, cell-based; details: RAW264.7, 18 h
Summary of the method: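 RAW264.7 murine macrophages (DMEM, 10% FBS, pen-strep, 37 °C, 5% CO2) seeded 6 × 10^4 cells/well for 18 h. Compound added with 1 μg/mL LPS for 18 h. Supernatant nitrite read with Griess reagent (10 min, OD 540 nm). Inhibition relative to DMSO-only control. L-NMMA as positive control. IC50 is mean ± SD of three independent experiments.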

RAW264.7 [2] = assay: Cytotoxicity against LPS-induced mouse RAW264.7 cells assessed as reduction in cell viability at 6.25 uM after 18 hrs by MTT assay; format: cell-based; details: raw264.7, 18 h
Summary of the method: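 RAW264.7 cells were seeded at 5 × 10^3/well for 18 h, then exposed to compound at various concentrations with or without LPS (1.0 μg/mL) for 18 h. MTT (5 mg/mL, 20 μL) added for 4 h. Formazan dissolved in DMSO and read at 570 nm. Viability is relative to the DMSO-only control, set as 100%.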

RAW264.7 [3] = assay: Downregulation of COX-2 in LPS-induced mouse RAW264.7 cells at 2.5 uM by Western blot analysis; format: functional, cell-based
Summary of the method: (§1)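 Western blot in RAW264.7 cells treated with compound under LPS (1 μg/mL) stimulation. Cells lysed in 1% RIPA and protein quantified by BCA. SDS-PAGE, PVDF transfer, 5% skim milk block for 2 h at 25 °C, primary antibody 12 h at 4 °C, then secondary at room temperature.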

RAW264.7 [4] = assay: Downregulation of iNOS in LPS-induced mouse RAW264.7 cells at 2.5 uM by Western blot analysis; format: functional, cell-based; summary of the method: as §1
RAW264.7 [5] = assay: Inhibition of NF-kappaB in LPS-induced mouse RAW264.7 cells assessed as decrease in STAT3 phosphorylation at 1.25 to 5 uM by Western blot analysis; format: cell-based; summary of the method: as §1
RAW264.7 [6] = assay: Downregulation of total NF-kappaB level in LPS-induced mouse RAW264.7 cells at 1.25 to 5 uM by Western blot analysis; format: functional, cell-based; summary of the method: as §1
[7] = target: Transcription factor p65 (Mus musculus) (UniProt Q04207); assay: Inhibition of LPS-induced NF-kB p65 nuclear translocation in mouse RAW264.7 cells at 1.25 to 5 uM by Western blot analysis; format: cell-based; summary of the method: as §1
Chain of Transcription factor p65 (Mus musculus) (Q04207 whole entry): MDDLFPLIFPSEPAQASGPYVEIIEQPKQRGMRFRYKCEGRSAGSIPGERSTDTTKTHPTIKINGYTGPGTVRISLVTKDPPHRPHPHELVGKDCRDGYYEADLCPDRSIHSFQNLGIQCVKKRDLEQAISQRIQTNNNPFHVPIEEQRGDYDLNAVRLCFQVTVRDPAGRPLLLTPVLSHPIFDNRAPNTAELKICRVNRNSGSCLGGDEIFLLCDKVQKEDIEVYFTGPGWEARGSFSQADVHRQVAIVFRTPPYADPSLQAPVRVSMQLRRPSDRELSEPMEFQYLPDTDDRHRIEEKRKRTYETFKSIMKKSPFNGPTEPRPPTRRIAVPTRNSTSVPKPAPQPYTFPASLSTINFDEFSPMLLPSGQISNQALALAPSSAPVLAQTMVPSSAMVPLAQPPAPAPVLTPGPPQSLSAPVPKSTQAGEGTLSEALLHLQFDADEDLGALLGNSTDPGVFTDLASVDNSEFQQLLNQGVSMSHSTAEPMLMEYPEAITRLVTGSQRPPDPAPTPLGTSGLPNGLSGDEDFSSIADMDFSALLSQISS

RAW264.7 [8] = assay: Inhibition of ERK phosphorylation in LPS-induced mouse RAW264.7 cells at 1.25 to 5 uM incubated with compound for 1 hr followed by LPS stimulation measured after 4 hrs by Western blot analysis; format: cell-based
Summary of the method: (§2)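 Western blot of MAPK phosphorylation in RAW264.7 cells. Cells pretreated with or without compound (1.25, 2.5, 5.0 μM) for 1 h, then LPS (0.1 μg/mL) for 4 h. Lysed in 1% RIPA, BCA protein assay, SDS-PAGE, PVDF, milk block 2 h at 25 °C, primary antibody 12 h at 4 °C, then secondary at room temperature.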

RAW264.7 [9] = assay: Inhibition of JNK phosphorylation in LPS-induced mouse RAW264.7 cells at 1.25 to 5 uM incubated with compound for 1 hr followed by LPS stimulation measured after 4 hrs by Western blot analysis; format: cell-based; summary of the method: as §2
[10] = target: MAP kinase p38 (Mus musculus) (UniProt P47811+O08911+Q9WUI1+Q9Z1B7); assay: Inhibition of p38 phosphorylation in LPS-induced mouse RAW264.7 cells at 1.25 to 5 uM incubated with compound for 1 hr followed by LPS stimulation measured after 4 hrs by Western blot analysis; format: cell-based; summary of the method: as §2

| SMILES | IC50 (RAW264.7 [1]) [µM] | further results |
| --- | --- | --- |
| C=C1C(=O)O[C@H]2[C@H]1C[C@@H](OC(=O)C=C(C)C)[C@@](C)(O)[C@@]13O[C@@H]1[C@@H]1O[C@]1(C)[C@H]23 | 4.8 |  |
| C=C1C(=O)O[C@H]2[C@H]1C[C@@H](OC(=O)/C(C)=C/C)[C@@](C)(O)[C@]13O[C@H]1[C@H]1O[C@@]1(C)[C@H]23 | 6.3 |  |
| C=C1C(=O)O[C@H]2[C@H]1C[C@@H](OC(=O)/C(C)=C/C)[C@@](C)(O)[C@@]13O[C@@H]1[C@@H]1O[C@]1(C)[C@H]23 | 3.9 |  |
| C=C1C(=O)O[C@H]2[C@H]1C[C@@H](OC(=O)/C(C)=C\C)[C@@](C)(O)[C@@]13O[C@@H]1[C@@H]1O[C@]1(C)[C@H]23 | 1.4 | Activity (RAW264.7 [2]): Non-Toxic; Activity (RAW264.7 [3]): Active; Activity (RAW264.7 [4]): Active; inhibition (RAW264.7 [5]): Active; Activity (RAW264.7 [6]): Active; inhibition [7]: Active; inhibition (RAW264.7 [8]): Active; inhibition (RAW264.7 [9]): Active; inhibition [10]: Active |
| C=C1C(=O)O[C@H]2[C@@H]1[C@@H](OC(=O)C=C(C)C)C[C@@](C)(O)[C@@]13C=C[C@@](C)(OO1)[C@H]23 | 7.2 |  |
| C=C1C(=O)O[C@H]2[C@H]1C[C@@H](OC(=O)/C(C)=C\C)[C@@](C)(O)[C@]13O[C@H]1[C@H]1O[C@@]1(C)[C@H]23 | 4 |  |
| C=C1C(=O)O[C@H]2[C@@H]1[C@@H](OC(=O)/C(C)=C/C)C[C@@](C)(O)[C@@]13C=C[C@@](C)(OO1)[C@H]23 | 3.4 |  |
| CNC(=N)NCCC[C@H](N)C(=O)O [TILARGININE] | 25.8 |  |

Continued, in another order:

| IC50 (RAW264.7 [1]) [µM] | SMILES | further results |
| --- | --- | --- |
| > 50 | C=C1C(=O)O[C@H]2[C@H]1CC[C@@](C)(O)[C@]13C=C[C@](C)([C@@H]21)[C@]1(C3)C(=O)O[C@H]2[C@H]1CC[C@@](C)(O)[C@]13O[C@H]1[C@@H](O)[C@](C)(O)[C@H]23 |  |
| 21.5 | C=C1C(=O)O[C@H]2[C@H]1CC[C@@](C)(O)[C@]13O[C@H]1[C@@H](O)[C@](C)(O)[C@H]23 |  |
| 7.1 | C=C1C(=O)O[C@H]2[C@H]1C[C@@H](OC(=O)/C(C)=C\C)[C@@](C)(O)[C@]13O[C@H]1[C@@H](O)[C@@](C)(O)[C@H]23 |  |
| > 50 | C=C1C(=O)O[C@H]2[C@H]1CC[C@@](C)(O)[C@]13C=C[C@](C)([C@@H]21)[C@]1(C3)C(=O)O[C@H]2[C@H]1CC[C@@](C)(O)[C@]13O[C@H]1[C@@H](O)[C@@](C)(O)[C@H]23 |  |
| 9.7 | C=C(C)C(=O)O[C@@H]1C[C@H]2C(=C)C(=O)O[C@@H]2[C@H]2[C@](C)(O)[C@@H](Cl)[C@@H]3O[C@@]32[C@]1(C)O |  |

— ChEMBL document CHEMBL4138290, “Highly Oxidized Guaianolide Sesquiterpenoids with Potential Anti-inflammatory Activity from Chrysanthemum indicum” (J Nat Prod, 2018)
